Bioassay records as filed in PubChem BioAssay.
Sampled rows, rich in hits. Any-hit rate of the full collection: about 3%.
SENP8 block-1: SENP8 protease inhibition; Q96LD8; purified SENP8, Z-RLRGG-aminoluciferin cleavage, luminescence; inhibition, % at 10 µM; 330,000 tested, 1.2% active; AID 2540; in the data active means inhibition above about 50%
SENP6 inh: blocks the human protease SENP6; Recombinant SENP6 catalytic domain, aminoluciferin luminescence; inhibition, % at 10 µM; Q9GZR1; AID 2599; 330,000 tested, 1.8% active;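 active means inhibition above about 50% at the single tested dose, limit read from the data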;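 further: plate controls were DMSO wells with enzyme for no effect and DMSO wells lacking enzyme for full effect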
Target sequence (Q9GZR1 628-1112 limits assumed): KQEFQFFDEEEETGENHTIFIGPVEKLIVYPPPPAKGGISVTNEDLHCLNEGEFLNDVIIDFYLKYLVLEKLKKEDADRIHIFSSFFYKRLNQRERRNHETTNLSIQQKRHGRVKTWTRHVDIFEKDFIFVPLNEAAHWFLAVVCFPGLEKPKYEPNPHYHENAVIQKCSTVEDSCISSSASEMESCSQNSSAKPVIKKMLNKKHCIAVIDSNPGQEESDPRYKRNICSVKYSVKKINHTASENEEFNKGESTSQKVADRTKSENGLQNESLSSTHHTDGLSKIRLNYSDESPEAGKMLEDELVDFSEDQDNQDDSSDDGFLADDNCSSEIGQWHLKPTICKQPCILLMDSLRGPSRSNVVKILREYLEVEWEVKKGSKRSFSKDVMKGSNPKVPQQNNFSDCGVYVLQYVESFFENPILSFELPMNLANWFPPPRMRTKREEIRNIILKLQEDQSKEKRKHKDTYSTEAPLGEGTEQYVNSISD
SENP7 inh: blocks the human protease SENP7. inhibition, % at 5 µM. recombinant SENP7, Z-RLRGG-aminoluciferin luminescence, 40 min. AID 434973. Q9BQF6. 330,000 tested, 1.5% active;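 active means inhibition above about 50% at the single test dose, limit read from the data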;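 further: plate controls were DMSO with enzyme for no effect and no enzyme buffer wells for full effect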
UBC13 polyUb: blocks human UBC13 polyubiquitin chain formation; inhibition, % at 20 µM; TR-FRET; 330,000 tested, 0.47% active; in the data active means inhibition above about 45%, passing the limit was not always enough
SENP8 block-2: blocks human SENP8 cleavage of Nedd8 substrate. Q96LD8. recombinant SENP8, Nedd8 substrate fluorescence. inhibition, % at 20 µM. 360,000 tested, 0.64% active. AID 602440; in the data active means inhibition mostly above about 40%, no sharp cut-off; inactive means mostly below about 27%
Apaf-1 inh: inhibitors of human Apaf-1 apoptosome; O14727; reconstituted apoptosome caspase-3 activity, DEVD-Rh110 fluorescence; inhibition, % at 20 µM; 330,000 tested, 0.71% active; AID 489030; active means inhibition of at least 40% at 20 µM;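 further: plate controls were DMSO wells for no effect and DEVD-CHO caspase inhibitor wells for full effect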
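Assay system: Apoptosome proteins | Medium: pH 7.5 Hepes buffer with CHAPS, BSA, DTT | Also added: Cytochrome c and DEVD-Rh110 substrate | Times: 30 min plus 50 min, RT | Detection: Rhodamine 110 fluorescence at Ex 480/Em 540 nm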
SENP8 confirm: confirmation of human SENP8 protease inhibitors; 6,200 tested, 40% active; inhibition, % at 12.5 µM; shares compounds with SENP7 inh; Recombinant SENP8, Z-RLRGG-aminoluciferin luminescence, 60 min; AID 488912;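 active means mean inhibition across replicates above about 50%, limit read from the data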
SENP6 conf: human SENP6 inhibition, confirmed. shares compounds with SENP7 inh. inhibition, % at 12.5 µM. 6,200 tested, 58% active. recombinant SENP6, Z-RLRGG-aminoluciferin luminescence
SENP7 conf: confirmation of human SENP7 protease inhibitors; AID 488917; recombinant SENP7, Z-RLRGG-aminoluciferin luminescence, 40 min; shares compounds with SENP7 inh; inhibition, % at 12.5 µM; 6,200 tested, 69% active
Casp3 SENP sel: caspase-3 inhibition (SENP selectivity assay) | shares compounds with SENP7 inh | purified caspase-3, Z-DEVD-aminoluciferin luminescence, 60 min | inhibition, % at 12.5 µM | 6,200 tested, 60% active;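 active means mean inhibition above about 50%, limit read from the data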;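 further: plate controls were enzyme with DMSO for no effect and wells without caspase-3 for full effect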
Luc interf: interferes with luciferase luminescence in SENP counter-screen; shares compounds with SENP7 inh; Pre-incubated SENP8/Z-RLRGG-aminoluciferin, luciferase luminescence interference; inhibition, % at 12.5 µM; 6,200 tested, 39% active;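 active means mean inhibition above about 50% when retested at one dose, limit read from the data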;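 further: plate controls were DMSO wells with completed reaction for no effect and substrate without enzyme for full effect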
Active calls of the source: *; . = no result shown.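 How the source made its calls, unless noted: active means mean inhibition above about 50% in the one-dose retest (limit read from the data); inactive means the rest.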

SMILES	SENP8 block-1	SENP6 inh	SENP7 inh	UBC13 polyUb	SENP8 block-2	Apaf-1 inh	SENP8 confirm	SENP6 conf	SENP7 conf	Casp3 SENP sel	Luc interf
Nc1ccc2nc(-c3cc(Cl)c(N)c(Cl)c3)[nH]c2c1	64*	87*	77*	-80	-329	2	-20	73*	94*	82*	76*
CCOC(=O)c1[nH]c2ccccc2c1NC(C)=O	-6	4	14	-11	-143	-3	.	.	.	.	.
N/C(=N\OC(=O)c1ccc(F)cc1)c1ccccc1	91*	97*	98*	15	16	-8	96*	96*	102*	97*	94*
Cc1ccc(/C=N/c2sc3c(c2C#N)CCC3)s1	23	78*	84*	-22	6	8	14	13	16	15	13
Cc1ccsc1/C=C1\CCC(C2CCCC2)C1=O (stereo not given)	85*	97*	83*	17	14	-3	76*	81*	92*	80*	70*
COc1ccc(NC(=O)c2ccc(OC(F)F)cc2)cc1Cl	95*	93*	97*	0	-3	-2	86*	95*	100*	92*	76*
Cn1cccc1C(=O)OCc1csc(-c2ccccc2)n1	94*	88*	100*	3	-8	23	-6	98*	102*	93*	89*
Cc1c(C(=O)N2c3ccccc3CC2C)oc2ccccc12 (stereo not given)	68*	80*	62*	6	15	13	78*	77*	90*	51*	50
COc1ccc(S(=O)(=O)N(C)C[C@@H]2OCc3cnnn3CCCC(=O)N([C@@H](C)CO)C[C@@H]2C)cc1	.	.	.	.	10	.	.	.	.	.	.
Cc1c(/C=N/Nc2ccc(F)cc2)c(O)n(C)c(=O)c1C#N	18	13	9	-1	-8	13	.	.	.	.	.
O=C(Nc1ccc(Br)cc1)Nc1ccccc1Cl	68*	81*	94*	4	19	16	-2	68*	90*	38	3
Clc1ccccc1-c1nc(-c2ccc(Br)o2)no1	83*	86*	82*	1	3	10	-3	85*	97*	68*	73*
CCOC(=O)c1c(C)nc2c3ccccc3ccn12	53*	74*	78*	5	0	11	63*	60*	89*	74*	65*
CC(C)C(N)c1csc(NC(=O)Nc2ccc(OC(F)(F)F)cc2)n1 (stereo not given)	.	.	.	.	2	.	.	.	.	.	.
Cc1cccnc1NC(=O)c1cc2ccccc2oc1=O	5	20	91*	3	-20	-7	53*	52*	80*	68*	24
Cc1ccc(S(=O)(=O)N2C[C@H]3C(=O)C[C@@H](c4ccc(Cl)cc4)N(S(=O)(=O)c4ccc(C)cc4)[C@H]3C[C@H]2c2cccc3ccccc23)cc1	.	.	.	.	13	.	.	.	.	.	.
c1ccc2c(c1)cnc1ccccc12	-11	-7	14	-4	13	-16	.	.	.	.	.
COC(=O)[C@@H](Cc1c[nH]c2ccccc12)NC(=O)c1ccc2c(c1)OCO2	53*	59*	65*	3	7	-4	50	47	83*	67*	68*
O=C(c1ccc(F)cc1)c1cc2ccc(O)cc2oc1=O	97*	97*	99*	3	-154	3	99*	100*	103*	98*	98*
O=c1n(Cc2ccccc2)c(O)c2n1Cc1ccccc1N=C2c1ccccc1	.	.	.	.	27	.	.	.	.	.	.
Cc1nc(NC(=O)c2cccc(Cl)c2)sc1C(=O)N1CCCCC1	57*	72*	68*	15	-40	11	2	30	6	3	10
